# The list is not random: actives were taken first. Their share in the collection is about 1.8%.
# Tn6 DDE FP: inhibitors of Tn6 peptide binding to fibrin DD(E), primary screen, biochemical, fluorescence polarization, human fibrin, Tn6 probe; Fibrinogen beta chain (Homo sapiens), P02675; Fibrin DD(E) TRITC-Tn6 fluorescence polarization displacement; inhibition, % at 8.3 µM; actives 0.21% (n = 370,000);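 active = inhibition above a per-campaign cutoff: mean of compounds within control limits plus 3 SD, cut at about 15% in these data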
# SIAE inh: human SIAE inhibitors, primary screen, biochemical, fluorescence polarization, FP-Rh probe, 1536-well HTS | SIAE FP-Rh probe binding | inhibition, % at 9.66 µM | actives 0.69% (n = 370,000);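 active = inhibition above a cutoff: mean of compounds within the control limits plus 3 SD of those, cut at about 17% in these data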
# Target sequence (Q9HAT2 whole entry, looked up): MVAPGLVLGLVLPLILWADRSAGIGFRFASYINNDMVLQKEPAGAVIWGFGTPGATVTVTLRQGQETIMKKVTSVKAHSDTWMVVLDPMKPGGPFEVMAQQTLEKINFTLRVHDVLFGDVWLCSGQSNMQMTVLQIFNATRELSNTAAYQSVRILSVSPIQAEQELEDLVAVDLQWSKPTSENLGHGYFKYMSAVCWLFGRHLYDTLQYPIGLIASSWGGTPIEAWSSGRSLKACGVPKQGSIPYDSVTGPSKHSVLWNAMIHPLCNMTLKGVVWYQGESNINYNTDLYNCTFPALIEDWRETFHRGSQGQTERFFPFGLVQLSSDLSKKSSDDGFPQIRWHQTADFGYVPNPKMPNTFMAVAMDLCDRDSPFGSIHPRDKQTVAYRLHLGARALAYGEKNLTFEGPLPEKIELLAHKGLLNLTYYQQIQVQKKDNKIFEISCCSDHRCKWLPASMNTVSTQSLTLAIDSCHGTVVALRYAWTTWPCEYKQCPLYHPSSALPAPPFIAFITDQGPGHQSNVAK
# HTRA1 inh: HTRA1 serine protease inhibitors, primary screen, biochemical, fluorescence polarization, HTS; Q92743; recombinant HTRA1, FP-rhodamine activity-based probe; inhibition, % at 5.96 µM; actives 0.5% (n = 340,000); AID 504803, 2011; in the data active = inhibition above about 36%
# TCR CD3 inh: inhibitors of human TCR-CD3 interaction, primary screen, biochemical, fluorescence, TAMRA-labeled TCR probe | actives 0.37% (n = 360,000) | inhibition, % at 9.4 µM | AID 651800, 2012; in the data active = inhibition above about 19%;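 also: recombinant mutant TCR 2C K166C tagged with TAMRA read by polarization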
# Tn7 DDE FP: inhibitors of Tn7 peptide binding to fibrin DD(E), primary screen, biochemical, fluorescence polarization, human fibrin, Tn7 probe | Fibrinogen beta chain (Homo sapiens), P02675 | FP displacement of FITC-Tn7 peptide from fibrin DD(E); 0% = median of compound wells per plate | inhibition, % at 8.3 µM | actives 0.13% (n = 370,000);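 active = inhibition above the mean of compounds falling within the control limits plus 3 SD of them, cut at about 14% in these data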
#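 Assay system: human fibrin DD(E) protein / Input: 2 µM fibrin DD(E) / Benchmarks: high control of 10 µM Aha-Tn7 peptide / Measured by: fluorescence polarization of the labelled Tn7 tracer / Medium: Tris buffer with calcium and detergent, pH 7.8 / Timing: 10 min compound pre-incubation, 3 h probe incubation at room temperature / Repeats: one replicate per compound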
# mABHD4 FP: ABHD4 inhibitors, primary screen, biochemical, fluorescence polarization, mouse; (Lyso)-N-acylphosphatidylethanolamine lipase (Mus musculus), Q8VD66; AID 720543, 2013; actives 0.54% (n = 370,000); purified mABHD4, FP-Rh probe fluorescence polarization; inhibition, % at 8.92 µM;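 active = inhibition exceeding the mean over every tested compound plus 3 SD, cut at about 30% in these data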
#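 assay system = mABHD4 protein | compound dosing = single nominal dose of 8.92 µM, 0.89% DMSO final | read-out basis = percent inhibition of probe binding, normalized to plate controls | schedule = Enzyme–compound pre-incubation 45 min, then probe 60 min, both 25 °C | detection = fluorescence polarization, excitation 525 nm, emission 598 nm, BODIPY TMR filters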
# SIAE inh conf: human SIAE inhibitors, retest, confirmation, biochemical, fluorescence polarization, FP-Rh probe, triplicate; shares compounds with SIAE inh; SIAE FP-Rh activity-based probe; inhibition, % at 9.66 µM; actives 13% (n = 2,300); AID 1117263, 2014;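 active = mean inhibition of the replicates above the hit cutoff set in the primary screen, cut at about 17% in these data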;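 also: inhibitors lower polarization as more probe stays unbound to SIAE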
# A number is an active result; 0 = inactive; - = no result shown.
SMILES,Tn6 DDE FP,SIAE inh,HTRA1 inh,TCR CD3 inh,Tn7 DDE FP,mABHD4 FP,SIAE inh conf
COC1=C[C@H](C(=O)NCCNC(C)=O)[C@@]2(C)Cc3ccccc3[C@H]2CC1=O,0,0,-,-,0,0,-
COC(=O)C1CCN(C(=O)COC(=O)c2ccc(OC)c(S(=O)(=O)N3CCCc4ccccc43)c2)CC1,0,21,0,0,0,0,0
COC(=O)c1cc2c(-c3ccccc3)cc3ccccn3c-2c1C(=O)OC,0,0,0,0,0,0,-
C[C@H](CO)N1C[C@H](C)[C@@H](CN(C)S(=O)(=O)c2ccc(F)cc2)Oc2ccc(NC(=O)Nc3ccccc3)cc2C1=O,0,0,0,0,0,0,-
COc1cc(/C=N\NC(=O)c2ccc(-c3ccccc3)cc2)cc(OC)c1OC(C)=O,0,23,0,0,0,0,0
O=C(Nc1ccc(N2CCCCC2)cc1)c1ccc([N+](=O)[O-])o1,0,19,0,0,0,0,0
COC(=O)[C@]12C[C@H](CC(=O)N3CCSCC3)C(=O)N(Cc3ccccc3)C1=C[C@H](C(C)C)O[C@@H]2C1CC1,0,0,-,0,0,0,-
COC(=O)C[C@@H]1CC[C@@H]2[C@H](COc3ccc(NC(=O)c4ccc(F)c(F)c4)cc3C(=O)N2C)O1,0,0,-,-,0,0,-
COc1ccc(-c2cccc3c4c([nH]c23)[C@@H]2C[C@H]3[C@@H](C(=O)N2CC4)[C@H](C)ON3C)cc1,0,0,-,0,0,0,-
CCc1noc(C)c1C(=O)N1CCN(CC(=O)OC)CC1,0,0,-,-,0,0,-
CCOC(=O)c1cccc(NC(=O)CN(C)S(=O)(=O)c2ccc(Br)s2)c1,0,0,-,-,0,0,-
Cc1cc(N/N=C/c2c(O)ccc3ccccc23)nc(-c2ccccc2O)n1,0,20.6,0,0,0,0,0
CC1=NN(c2cccc([N+](=O)[O-])c2)C(=O)C1,0,17,0,0,0,0,0
COc1ccc(NC(=S)N/N=C2\CC(C)(C)Oc3ccc(O)cc32)cc1,0,35,0,0,0,0,28
OC(COCc1ccccc1)CN1CCc2ccccc2C1 (stereo not drawn),0,0,0,0,0,0,-
Nc1ccc2nc(-c3ccc(Cl)cc3)[nH]c2c1,0,54,0,0,0,0,0
CCOC(=O)c1cccc(NC(=O)CN(C)S(=O)(=O)c2ccco2)c1,0,0,-,-,0,0,-
CC(=O)N1CCC2(CC1)C/C(=N\NC(=S)Nc1ccccc1C)c1cc(O)ccc1O2,0,18,0,0,0,0,0
O=C(Nc1nnc(-c2ccc(Br)cc2)o1)c1ccco1,-,-,0,-,-,-,-
Oc1ccccc1Nc1nc(NCC2CCCO2)c2ccccc2n1 (stereo not drawn),0,0,0,0,0,0,-
CCCCCCCCN1C(=O)[C@@H](CC(=O)NCc2ccc(C)o2)C[C@@]2(C(=O)OC)C1=C[C@H](COCc1ccccc1)O[C@@H]2C,0,0,-,-,0,0,-
COc1cc(OC)c(C2SCCCS2)cc1OC,0,18.3,0,0,0,0,0
CC(=O)Nc1c(O)nc(SCc2ccccc2C#N)[nH]c1=O,0,0,0,0,0,0,-
C/C=C/c1ccc(O)c(OC)c1,0,0,0,0,0,0,-
Cc1ccccc1C1CCC2(CC1)CCN(CC[C@@H](O)c1ccccc1)C2=O (stereo partly drawn),0,0,-,-,0,0,-
O=[N+]([O-])c1cccc(S(=O)(=O)N2CCN(S(=O)(=O)N3CCOCC3)CC2)c1,0,0,0,0,0,0,-
Cc1cccc(S(=O)(=O)Nc2ccc(C)c3c2OC(C)(C)C3)c1,0,24,0,0,0,0,0

# Screening results as filed in PubChem.
